Measurements reported in ChEMBL document CHEMBL1153086, “N-acylpolyamine inhibitors of HDM2 and HDMX binding to p53” (Bioorg Med Chem, 2009).

Legend:
Protein Mdm4 = biological target: T1, Protein Mdm4 (Homo sapiens, UniProt O15151); assay: Inhibition of GST-tagged HDMX expressed in Escherichia coli BL21 (DE3) assessed as inhibition of HDMX binding to p53 protein by fluorescence anisotropy competition method
T1 sequence (O15151 whole entry): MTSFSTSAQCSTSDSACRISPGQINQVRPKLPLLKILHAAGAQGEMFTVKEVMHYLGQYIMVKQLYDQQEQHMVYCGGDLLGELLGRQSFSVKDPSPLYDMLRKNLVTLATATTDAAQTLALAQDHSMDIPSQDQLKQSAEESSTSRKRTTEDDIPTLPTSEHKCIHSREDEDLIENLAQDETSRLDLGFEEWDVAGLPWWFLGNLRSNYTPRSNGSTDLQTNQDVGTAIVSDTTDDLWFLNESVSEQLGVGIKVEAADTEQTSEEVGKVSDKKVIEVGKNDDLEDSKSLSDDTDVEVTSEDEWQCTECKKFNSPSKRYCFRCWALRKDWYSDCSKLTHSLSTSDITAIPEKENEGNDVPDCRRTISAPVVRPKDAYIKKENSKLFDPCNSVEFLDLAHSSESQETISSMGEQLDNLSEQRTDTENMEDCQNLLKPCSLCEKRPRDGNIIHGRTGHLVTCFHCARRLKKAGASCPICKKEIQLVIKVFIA

[1] = biological target: E3 ubiquitin-protein ligase Mdm2 (Homo sapiens, UniProt Q00987); assay: Inhibition of HDM2 expressed in Escherichia coli BL21 (DE3) assessed as inhibition of HDM2 binding to p53 protein by fluorescence anisotropy competition method
Method in brief: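 Fluorescence anisotropy competition: HDM2(11–119) at 2.2 μM with 30 nM fluorescein-labeled human p53(15–29) (protein in 70-fold molar excess) in 10 mM Tris-HCl pH 7.6, 150 mM NaCl, 0.50 mM EDTA, 2 mM β-mercaptoethanol, incubated room temperature 1 h or 4 °C overnight. Competitor diluted in water from ~10−2 M stocks. Anisotropy read at 25 °C in triplicate; IC50 from nonlinear fit with slope factor.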

Chain of E3 ubiquitin-protein ligase Mdm2 (Q00987 whole entry): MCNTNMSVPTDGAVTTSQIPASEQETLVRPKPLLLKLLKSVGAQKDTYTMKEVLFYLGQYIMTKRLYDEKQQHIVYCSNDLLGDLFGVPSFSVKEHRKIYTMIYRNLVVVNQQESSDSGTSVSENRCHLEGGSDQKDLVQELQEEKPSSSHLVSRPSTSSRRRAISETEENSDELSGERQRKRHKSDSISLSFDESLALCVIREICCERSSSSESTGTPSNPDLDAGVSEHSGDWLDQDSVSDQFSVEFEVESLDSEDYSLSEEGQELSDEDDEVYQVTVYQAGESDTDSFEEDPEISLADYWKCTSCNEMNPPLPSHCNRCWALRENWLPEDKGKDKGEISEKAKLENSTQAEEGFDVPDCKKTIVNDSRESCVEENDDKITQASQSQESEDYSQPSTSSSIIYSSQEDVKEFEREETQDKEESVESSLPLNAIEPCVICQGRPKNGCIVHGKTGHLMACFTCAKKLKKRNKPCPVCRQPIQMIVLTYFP

IC50 (Protein Mdm4; read-out: IC50) [µM]	IC50 ([1]; read-out: IC50) [µM]	SMILES	IC50 (Protein Mdm4)	IC50 [1]
3.2	2.3	Cc1ccc(CCNC(=O)N(CC(CCCCN)N(CC(CCC(=O)O)NC(=O)CCC(C)C)C(=O)NCCCC2CCCCC2)C(CCC(=O)O)CN(CCC(N)=O)C(=O)NCCCc2ccc(Br)cc2)cc1 (centres undefined)	–	–
8	6.6	NCCCCC(CN(C(=O)NCCc1ccc(Br)cc1)C(CCC(=O)O)CN(CCC(N)=O)C(=O)NCCCc1ccc(Br)cc1)N(CC(CCC(=O)O)NC(=O)NCC1CCCCC1)C(=O)NCCCC1CCCCC1 (centres undefined)	–	–
7.5	2.8	NCCCCC(CN(C(=O)NCCc1ccc(Br)cc1)C(CCC(=O)O)CN(CCC(N)=O)C(=O)NCCCc1ccc(Br)cc1)N(CC(CCC(=O)O)NC(=O)CCC1CCCCC1)C(=O)NCCCC1CCCCC1 (centres undefined)	–	–
10	17	C=CCNC(=O)NC(CCC(=O)O)CN(C(=O)NCCCC1CCCCC1)C(CCCCN)CN(C(=O)NCCc1ccc(Br)cc1)C(CCC(=O)O)CN(CCC(N)=O)C(=O)NCCCc1ccc(Br)cc1 (centres undefined)	–	–
7.6	10.5	NCCCCC(CN(C(=O)NCCc1ccc(Br)cc1)C(CCC(=O)O)CN(CCC(N)=O)C(=O)NCCCc1ccc(Br)cc1)N(CC(CCC(=O)O)NC(=O)Cc1ccccc1)C(=O)NCCCC1CCCCC1 (centres undefined)	–	–
5.1	2.9	Cc1ccc(CCNC(=O)N(CC(CCCCN)N(CC(CCC(=O)O)NC(=O)CCC(C)C)C(=O)NCCCC2CCCCC2)C(CCC(=O)O)CN(CCC(N)=O)C(=O)NCCCc2ccc(F)cc2)cc1 (centres undefined)	–	–
41	5.9	CC(C)CCC(=O)N[C@@H](CCCC(=O)O)CN(C(=O)NCCCC1CCCCC1)[C@@H](CCCCN)CN(C(=O)NCCc1ccc(Br)cc1)[C@@H](CCCC(=O)O)CN(CCC(N)=O)C(=O)NCCCc1ccc(F)cc1	–	–
14	13	Cc1ccc(CCNC(=O)N(CC(CCCCN)N(CC(CCC(=O)O)NC(=O)CCC(C)C)C(=O)NCCCC2CCCCC2)C(CCC(=O)O)CN(CCC(N)=O)C(=O)NCCCCc2ccc(F)cc2)cc1 (centres undefined)	–	–
10	8.2	NCCCCC(CN(C(=O)NCCc1ccc(Br)cc1)C(CCC(=O)O)CN(CCC(N)=O)C(=O)NCCCc1ccc(Br)cc1)N(CC(CCC(=O)O)NC(=O)[C@@H]1CCCN1)C(=O)NCCCC1CCCCC1 (some centres undefined)	–	–
6.5	6.4	NCCCCC(CN(C(=O)NCCc1ccc(Br)cc1)C(CCC(=O)O)CN(CCC(N)=O)C(=O)NCCCc1ccc(Br)cc1)N(CC(CCC(=O)O)NC(N)=O)C(=O)NCCCC1CCCCC1 (centres undefined)	–	–
4.1	2.8	CC(C)CCC(=O)NC(CCC(=O)O)CN(C(=O)NCCCC1CCCCC1)C(CCCCN)CN(C(=O)NCCc1ccc(Br)cc1)C(CCC(=O)O)CN(CCC(N)=O)C(=O)NCCCc1ccc(Br)cc1 (centres undefined)	–	–
2.7	2.6	CC(C)CCC(=O)NC(CCC(=O)O)CN(C(=O)NCCCC1CCCCC1)C(CCCCN)CN(C(=O)NCCc1ccc(Br)cc1)C(CCC(=O)O)CN(CCC(N)=O)C(=O)NCCCc1ccc(F)cc1 (centres undefined)	–	–
24	9.2	CC(C)CCCNC(=O)N(CC(CCC(=O)O)NC(N)=O)C(CCCCN)CN(C(=O)NCCc1ccc(Br)cc1)C(CCC(=O)O)CN(CCC(N)=O)C(=O)NCCCc1ccc(Br)cc1 (centres undefined)	–	–
20	13	NCCCCC(CN(C(=O)NCCc1ccc(Br)cc1)C(CCC(=O)O)CN(CCC(N)=O)C(=O)NCCCc1ccc(Br)cc1)N(CC(CCC(=O)O)NC(N)=O)C(=O)NCCCc1ccccc1 (centres undefined)	–	–
13	13	CC(C)CCCCNC(=O)N(CC(CCC(=O)O)NC(N)=O)C(CCCCN)CN(C(=O)NCCc1ccc(Br)cc1)C(CCC(=O)O)CN(CCC(N)=O)C(=O)NCCCc1ccc(Br)cc1 (centres undefined)	–	–
41	17	CC(C)CCCNC(=O)N(CC(CCC(=O)O)NC(N)=O)C(CCCCN)CN(C(=O)NCCc1ccc(Br)cc1)C(CCC(=O)O)CN(CCC(N)=O)C(=O)NCCc1ccc(Br)cc1 (centres undefined)	–	–

The next lines start with the molecule.

SMILES	IC50 (Protein Mdm4; read-out: IC50) [µM]	IC50 ([1]; read-out: IC50) [µM]	IC50 (Protein Mdm4)	IC50 [1]
NCCCC[C@@H](CN(C(=O)NCCCC1CCCCC1)[C@@H](CCCCN)CN(C(=O)NCCc1ccc(Br)cc1)[C@@H](CCCCN)CN(CCC(N)=O)C(=O)NCCCc1ccc(F)cc1)NC(N)=O	–	–	Not Active	Not Active
CC(C)CCCNC(=O)N(CC(CCC(=O)O)NC(N)=O)C(CCCCN)CN(C(=O)NCCc1ccc(Br)cc1)C(CCC(=O)O)CN(CCC(N)=O)C(=O)NCCCc1ccccc1 (centres undefined)	–	18	–	–
CC(C)CCCNC(=O)N(CC(CCC(=O)O)NC(N)=O)C(CCCCN)CN(C(=O)NCCCc1ccc(Br)cc1)C(CCC(=O)O)CN(CCC(N)=O)C(=O)NCCCc1ccccc1 (centres undefined)	–	20	–	–
CC(C)CCNC(=O)N(CC(CCC(=O)O)NC(N)=O)C(CCCCN)CN(C(=O)NCCc1ccc(Cl)cc1)C(CCC(=O)O)CN(CCC(N)=O)C(=O)NCCc1ccccc1 (centres undefined)	–	> 100	–	–
CC(C)CCCNC(=O)N(CC(CCC(=O)O)NC(N)=O)C(CCCCN)CN(C(=O)NCCc1ccc(Cl)cc1)C(CCC(=O)O)CN(CCC(N)=O)C(=O)NCCc1ccc(Cl)cc1 (centres undefined)	–	63	–	–
Cc1ccc(CCCNC(=O)N(CCC(N)=O)CC(CCC(=O)O)N(CC(CCCCN)N(CC(CCC(=O)O)NC(N)=O)C(=O)NCCCC(C)C)C(=O)NCCc2ccc(Br)cc2)cc1 (centres undefined)	36	24	–	–
NCCCCC(CN(C(=O)NCCc1ccc(Br)cc1)C(CCC(=O)O)CN(CCC(N)=O)C(=O)NCCCc1ccc(Br)cc1)N(CC(CCC(=O)O)NC(N)=O)C(=O)NCCCc1ccc(Br)cc1 (centres undefined)	7.5	8.2	–	–
CC(C)CCC(=O)NC(CCC(=O)O)CN(CCC1CCC2(CCCCC2)CC1)C(CCCCN)CN(CCCCc1ccc(Br)cc1)[C@@H](CCC(=O)O)CN(CCCCCc1ccc(F)cc1)CCC(N)=O (some centres undefined)	> 100	> 100	–	–
CC(C)CCCNC(=O)N(CC(CCC(=O)O)NC(N)=O)C(CCCCN)CN(C(=O)NCCc1ccc(Cl)cc1)C(CCC(=O)O)CN(CCC(N)=O)C(=O)NCCc1ccccc1 (centres undefined)	–	85	–	–
CC(C)CCCNC(=O)N(CC(CCC(=O)O)NC(N)=O)C(CCCCN)CN(C(=O)NCCc1ccc(Cl)cc1)C(CCC(=O)O)CN(CCC(N)=O)C(=O)NCCCc1ccccc1 (centres undefined)	–	43	–	–
CC(C)CCCNC(=O)N(CC(CCC(=O)O)NC(N)=O)C(CCCCN)CN(C(=O)NCCCc1ccccc1)C(CCC(=O)O)CN(CCC(N)=O)C(=O)NCCc1ccc(Br)cc1 (centres undefined)	–	38	–	–
CC(C)CCCNC(=O)N(CC(CCC(=O)O)NC(N)=O)C(CCCCN)CN(C(=O)NCCc1ccc(Br)cc1)C(CCC(=O)O)CN(CCC(N)=O)C(=O)NCCCc1ccc([N+](=O)[O-])cc1 (centres undefined)	–	41	–	–
COc1ccc(CCCNC(=O)N(CCC(N)=O)CC(CCC(=O)O)N(CC(CCCCN)N(CC(CCC(=O)O)NC(N)=O)C(=O)NCCCC(C)C)C(=O)NCCc2ccc(Br)cc2)cc1 (centres undefined)	> 100	> 100	–	–
COc1ccc(CCCNC(=O)N(CC(CCC(=O)O)NC(N)=O)C(CCCCN)CN(C(=O)NCCc2ccc(Br)cc2)C(CCC(=O)O)CN(CCC(N)=O)C(=O)NCCCc2ccc(Br)cc2)cc1 (centres undefined)	12	12	–	–
NCCCCC(CN(C(=O)NCCc1ccc(Br)cc1)C(CCC(=O)O)CN(CCC(N)=O)C(=O)NCCCc1ccc(Br)cc1)N(CC(CCC(=O)O)NC(N)=O)C(=O)NCCCc1ccc([N+](=O)[O-])cc1 (centres undefined)	8.1	10	–	–
